Experimental data taken from ChEMBL document CHEMBL1212764, “Antimicrobial resistance in Haemophilus influenzae respiratory tract isolates in Korea: results of a nationwide acute respiratory infections surveillance” (2010).
Values after ≈ are worked out from the molar mass of the structure shown.

What was measured:
Type in all cases: functional
[1] = test system: Haemophilus influenzae; assay: Antimicrobial activity against Haemophilus influenzae isolate by broth microdilution method
Summary of the method: (§1)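 Broth microdilution MIC in freshly prepared Haemophilus test medium per 2008 CLSI guidelines; H. influenzae ATCC 49247 and ATCC 49766 as control strains. Isolates from outpatient nasal aspirates (no prior antibiotics), cultured on blood agar with S. aureus streak and chocolate agar. PBP3 substitutions deduced from ftsI sequencing against the Rd strain; β-lactamase genes (TEM-1, ROB-1) detected by PCR.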

[2] = test system: Haemophilus influenzae; assay: Antimicrobial activity against beta-lactamase-negative, ampicillin-sensitive Haemophilus influenzae by broth microdilution method; summary of the method: as §1
[3] = test system: Haemophilus influenzae; assay: Antimicrobial activity against Beta-lactamase-positive, ampicillin-resistant Haemophilus influenzae by broth microdilution method; summary of the method: as §1
[4] = test system: Haemophilus influenzae; assay: Antimicrobial activity against Beta-lactamase-negative, ampicillin-resistant Haemophilus influenzae by broth microdilution method; summary of the method: as §1
[5] = test system: Haemophilus influenzae; assay: Antimicrobial activity against Beta-lactamase-positive, ampicillin-cluvulanate-resistant Haemophilus influenzae by broth microdilution method; summary of the method: as §1
[6] = test system: Haemophilus influenzae; assay: Antimicrobial activity against Beta-lactamase-negative, ampicillin-resistant Haemophilus influenzae with Asp350Asn, Ser357Asp, Met377Ile, Ser385Thr, Arg517His substitutions in penicillin-binding protein 3 by broth microdilution method; summary of the method: as §1
[7] = test system: Haemophilus influenzae; assay: Antimicrobial activity against Beta-lactamase-negative, ampicillin-resistant Haemophilus influenzae with Gly490Glu, Asn526Lys substitutions in penicillin-binding protein 3 by broth microdilution method; summary of the method: as §1
[8] = test system: Haemophilus influenzae; assay: Antimicrobial activity against Beta-lactamase-negative, ampicillin-resistant Haemophilus influenzae with Asp350Asn, Met377Ile, Asn526Lys substitutions in penicillin-binding protein 3 by broth microdilution method; summary of the method: as §1
[9] = test system: Haemophilus influenzae; assay: Antimicrobial activity against Beta-lactamase-negative, ampicillin-resistant Haemophilus influenzae with Asp350Asn, Met377Ile, Gly490Glu, Asn526Lys substitutions in penicillin-binding protein 3 by broth microdilution method; summary of the method: as §1
[10] = test system: Haemophilus influenzae; assay: Antimicrobial activity against Beta-lactamase-negative, ampicillin-resistant Haemophilus influenzae with Ala502Val, Asn526Lys substitutions in penicillin-binding protein 3 by broth microdilution method; summary of the method: as §1
[11] = test system: Haemophilus influenzae; assay: Antimicrobial activity against Beta-lactamase-negative, ampicillin-resistant Haemophilus influenzae with Asp350Asn, Met377Ile, Ala502Val, Asn526Lys substitutions in penicillin-binding protein 3 by broth microdilution method; summary of the method: as §1
[12] = test system: Haemophilus influenzae; assay: Antimicrobial activity against Beta-lactamase-negative, ampicillin-resistant Haemophilus influenzae with Asp350Asn, Met377Ile, Gly490Glu, Ala502Val, Asn526Lys substitutions in penicillin-binding protein 3 by broth microdilution method; summary of the method: as §1
[13] = test system: Haemophilus influenzae; assay: Antimicrobial activity against Beta-lactamase-negative, ampicillin-resistant Haemophilus influenzae with Ser311Pro, Ala502Thr, Asn526Lys substitutions in penicillin-binding protein 3 by broth microdilution method; summary of the method: as §1
[14] = test system: Haemophilus influenzae; assay: Antimicrobial activity against Beta-lactamase-negative, ampicillin-resistant Haemophilus influenzae with Ile449Val, Ala502Thr, Asn526Lys substitutions in penicillin-binding protein 3 by broth microdilution method; summary of the method: as §1
[15] = test system: Haemophilus influenzae; assay: Antimicrobial activity against Beta-lactamase-negative, ampicillin-resistant Haemophilus influenzae with Asp350Asn, Ser357Asp, Met377Ile, Ser385Thr, Ala502Thr, Asn526Lys substitutions in penicillin-binding protein 3 by broth microdilution method; summary of the method: as §1
[16] = test system: Haemophilus influenzae; assay: Antimicrobial activity against Beta-lactamase-negative, ampicillin-resistant Haemophilus influenzae with Asp350Asn, Ser357Asp, Ser385Thr, Leu389Phe, Ala502Thr, Asn526Lys substitutions in penicillin-binding protein 3 by broth microdilution method; summary of the method: as §1
[17] = test system: Haemophilus influenzae; assay: Antimicrobial activity against Beta-lactamase-negative, ampicillin-resistant Haemophilus influenzae with Ile449Val, Asn526Lys substitutions in penicillin-binding protein 3 by broth microdilution method; conditions: Haemophilus influenzae; read-out: MIC; summary of the method: as §1
[18] = test system: Haemophilus influenzae; assay: Antimicrobial activity against Beta-lactamase-negative, ampicillin-resistant Haemophilus influenzae with Asp350Asn, Ser357Asp, Met377Ile, Ser385Thr, Leu389Phe, substitutions in penicillin-binding protein 3 by broth microdilution method; summary of the method: as §1
[19] = test system: Haemophilus influenzae; assay: Antimicrobial activity against Beta-lactamase-negative, ampicillin-resistant Haemophilus influenzae with penicillin-binding protein 3 by broth microdilution method; summary of the method: as §1
[20] = test system: Haemophilus influenzae; assay: Antimicrobial activity against Beta-lactamase-positive, ampicillin-cluvulanate-resistant Haemophilus influenzae with Asp350Asn, Ser357Asp, Met377Ile, Ser385Thr, Arg517His substitutions in penicillin-binding protein 3 by broth microdilution method; summary of the method: as §1
[21] = test system: Haemophilus influenzae; assay: Antimicrobial activity against Beta-lactamase-positive, ampicillin-cluvulanate-resistant Haemophilus influenzae with Asp350Asn, Met377Ile, Asn526Lys substitutions in penicillin-binding protein 3 by broth microdilution method; summary of the method: as §1
[22] = test system: Haemophilus influenzae; assay: Antimicrobial activity against Beta-lactamase-positive, ampicillin-cluvulanate-resistant Haemophilus influenzae with Asp350Asn, Met377Ile, Ser385Thr, Asn526Lys substitutions in penicillin-binding protein 3 by broth microdilution method; summary of the method: as §1
[23] = test system: Haemophilus influenzae; assay: Antimicrobial activity against Beta-lactamase-positive, ampicillin-cluvulanate-resistant Haemophilus influenzae with Asp350Asn, Met377Ile, Ala502Val, Asn526Lys substitutions in penicillin-binding protein 3 by broth microdilution method; summary of the method: as §1
[24] = test system: Haemophilus influenzae; assay: Antimicrobial activity against Beta-lactamase-positive, ampicillin-cluvulanate-resistant Haemophilus influenzae with Ala502Val, Asn526Lys substitutions in penicillin-binding protein 3 by broth microdilution method; summary of the method: as §1
[25] = test system: Haemophilus influenzae; assay: Antimicrobial activity against Beta-lactamase-positive, ampicillin-cluvulanate-resistant Haemophilus influenzae with Asp350Asn, Met377Ile, Gly490Glu, Ala502Val, Asn526Lys substitutions in penicillin-binding protein 3 by broth microdilution method; summary of the method: as §1
[26] = test system: Haemophilus influenzae; assay: Antimicrobial activity against Beta-lactamase-positive, ampicillin-cluvulanate-resistant Haemophilus influenzae with Ala368Thr, Ala502Thr, Asn526Lys substitutions in penicillin-binding protein 3 by broth microdilution method; summary of the method: as §1
[27] = test system: Haemophilus influenzae; assay: Antimicrobial activity against Beta-lactamase-positive, ampicillin-cluvulanate-resistant Haemophilus influenzae with Asp350Asn, Ser357Asp, Ala437Ser, Ala502Thr, Asn526Lys substitutions in penicillin-binding protein 3 by broth microdilution method; summary of the method: as §1
[28] = test system: Haemophilus influenzae; assay: Antimicrobial activity against Beta-lactamase-positive, ampicillin-cluvulanate-resistant Haemophilus influenzae with Asp350Asn, Ala502Thr, Asn526Lys substitutions in penicillin-binding protein 3 by broth microdilution method; summary of the method: as §1
[29] = test system: Haemophilus influenzae; assay: Antimicrobial activity against Beta-lactamase-positive, ampicillin-cluvulanate-resistant Haemophilus influenzae with Ile449Val, Asn526Lys substitutions in penicillin-binding protein 3 by broth microdilution method; summary of the method: as §1
[30] = test system: Haemophilus influenzae; assay: Antimicrobial activity against Beta-lactamase-positive, ampicillin-cluvulanate-resistant Haemophilus influenzae with Asp350Asn, Ala437Ser substitutions in penicillin-binding protein 3 by broth microdilution method; summary of the method: as §1

Structure (SMILES): C[C@H]1COc2c(N3CCN(C)CC3)c(F)cc3c(=O)c(C(=O)O)cn1c23.C[C@H]1COc2c(N3CCN(C)CC3)c(F)cc3c(=O)c(C(=O)O)cn1c23.O [LEVOFLOXACIN]
- MIC50 [1]: 0.016 µg/mL
- MIC90 [1]: 0.031 µg/mL
- MIC50 [2]: 0.016 µg/mL
- MIC90 [2]: 0.031 µg/mL
- MIC50 [3]: 0.016 µg/mL
- MIC90 [3]: 0.031 µg/mL
- MIC50 [4]: 0.016 µg/mL
- MIC90 [4]: 0.016 µg/mL
- MIC50 [5]: 0.016 µg/mL
- MIC90 [5]: 0.031 µg/mL

Structure (SMILES): CO/N=C(\C(=O)N[C@@H]1C(=O)N2C(C(=O)O)=C(COC(N)=O)CS[C@H]12)c1ccco1 [CEFUROXIME]
- MIC50 [1]: 2 µg/mL (≈ 4.71 µM)
- MIC90 [1]: 8 µg/mL (≈ 18.9 µM)
- MIC50 [2]: 2 µg/mL (≈ 4.71 µM)
- MIC90 [2]: 8 µg/mL (≈ 18.9 µM)
- MIC50 [3]: 2 µg/mL (≈ 4.71 µM)
- MIC90 [3]: 8 µg/mL (≈ 18.9 µM)
- MIC50 [4]: 8 µg/mL (≈ 18.9 µM)
- MIC90 [4]: 16 µg/mL (≈ 37.7 µM)
- MIC50 [5]: 8 µg/mL (≈ 18.9 µM)
- MIC90 [5]: 32 µg/mL (≈ 75.4 µM)
- MIC [6]: 13.3 µg/mL (≈ 31.3 µM)
- MIC [7]: 9.3 µg/mL (≈ 21.9 µM)
- MIC [8]: 9.3 µg/mL (≈ 21.9 µM)
- MIC [9]: 9.3 µg/mL (≈ 21.9 µM)
- MIC [10]: 6 µg/mL (≈ 14.1 µM)
- MIC [11]: 6 µg/mL (≈ 14.1 µM)
- MIC [12]: 6 µg/mL (≈ 14.1 µM)
- MIC [13]: 11.4 µg/mL (≈ 26.9 µM)
- MIC [14]: 11.4 µg/mL (≈ 26.9 µM)
- MIC [15]: 11.4 µg/mL (≈ 26.9 µM)
- MIC [16]: 11.4 µg/mL (≈ 26.9 µM)
- MIC [17]: 8 µg/mL (≈ 18.9 µM)
- MIC [18]: 13.3 µg/mL (≈ 31.3 µM)
- MIC [19]: 2 µg/mL (≈ 4.71 µM)
- MIC [20]: 32 µg/mL (≈ 75.4 µM)
- MIC [21]: 2 µg/mL (≈ 4.71 µM)
- MIC [22]: 2 µg/mL (≈ 4.71 µM)
- MIC [23]: 11.4 µg/mL (≈ 26.9 µM)
- MIC [24]: 11.4 µg/mL (≈ 26.9 µM)
- MIC [25]: 11.4 µg/mL (≈ 26.9 µM)
- MIC [26]: 6.5 µg/mL (≈ 15.3 µM)
- MIC [27]: 6.5 µg/mL (≈ 15.3 µM)
- MIC [28]: 6.5 µg/mL (≈ 15.3 µM)
- MIC [29]: 4 µg/mL (≈ 9.43 µM)
- MIC [30]: 4 µg/mL (≈ 9.43 µM)

Structure (SMILES): O=C(N[C@H](CO)[C@H](O)c1ccc([N+](=O)[O-])cc1)C(Cl)Cl [CHLORAMPHENICOL]
- MIC50 [1]: 0.5 µg/mL (≈ 1.55 µM)
- MIC90 [1]: 1 µg/mL (≈ 3.09 µM)
- MIC50 [2]: 0.5 µg/mL (≈ 1.55 µM)
- MIC90 [2]: 0.5 µg/mL (≈ 1.55 µM)
- MIC50 [3]: 0.5 µg/mL (≈ 1.55 µM)
- MIC90 [3]: 8 µg/mL (≈ 24.8 µM)
- MIC50 [4]: 0.5 µg/mL (≈ 1.55 µM)
- MIC90 [4]: 1 µg/mL (≈ 3.09 µM)
- MIC50 [5]: 0.5 µg/mL (≈ 1.55 µM)
- MIC90 [5]: 8 µg/mL (≈ 24.8 µM)
